In ChEMBL document CHEMBL2346655, “Synthesis and in vitro biological evaluation of 2,6,9-trisubstituted purines targeting multiple cyclin-dependent kinases” (Eur J Med Chem, 2013):

What was measured:
CCRF-CEM = experiment: Cytotoxicity against human CEM cells assessed as reduction in number of viable cells after 72 hrs by fluorescence assay; format: functional, cell-based
Procedure, shortened: (§1)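 Three-fold compound dilutions tested in triplicate on cultured cells for 72 h. Viable cells detected by adding Calcein AM and reading fluorescence at 485/538 nm (ex/em).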

HCT-116 = experiment: Cytotoxicity against human HCT116 cells assessed as reduction in number of viable cells after 72 hrs by fluorescence assay; format: functional, cell-based; details: HCT-116, 72 h; procedure, shortened: as §1
G-361 = experiment: Cytotoxicity against human G361 cells assessed as reduction in number of viable cells after 72 hrs by fluorescence assay; format: functional, cell-based; details: G-361, 72 h; procedure, shortened: as §1
K562 = experiment: Cytotoxicity against human K562 cells assessed as reduction in number of viable cells after 72 hrs by fluorescence assay; format: functional, cell-based; details: K562, 72 h; procedure, shortened: as §1
HOS = experiment: Cytotoxicity against human HOS cells assessed as reduction in number of viable cells after 72 hrs by fluorescence assay; format: functional, cell-based; procedure, shortened: as §1
[1] = target: Cyclin-dependent kinase 2/cyclin E1 (Homo sapiens, UniProt P24941); experiment: Inhibition of CDK2/Cyclin E (unknown origin) expressed in Sf9 cells using histone H1 as substrate
CDK9/cyclin T1 = CDK9/cyclin T1 (Homo sapiens, UniProt P50750); experiment: Inhibition of CDK9/CyclinT1 (unknown origin) using (YSPTSPS)2KK as substrate; format: protein-complex assay
Procedure, shortened: (§2)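 Buffer was 60 mM HEPES-NaOH pH 7.5, 3 mM MgCl2, 3 mM MnCl2, vanadate, DTT and PEG. Reactions were stopped with H3PO4 and spotted on P-81 paper, which was then washed. Radioactivity was imaged; IC50 taken from dose–response curves.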

[2] = target: Cyclin-dependent kinase 5/CDK5 activator 1 (Homo sapiens, UniProt Q00535); experiment: Inhibition of CDK5/P35 (unknown origin) using histone H1 as substrate; format: protein-complex assay
MCF7 = experiment: Cytotoxicity against human MCF7 cells assessed as reduction in number of viable cells after 72 hrs by fluorescence assay; format: functional, cell-based; details: MCF7, 72 h; procedure, shortened: as §1
[3] = target: Cyclin-dependent kinase 7/ cyclin H (Homo sapiens, UniProt P50613); experiment: Inhibition of CDK7/CyclinH/MAT1 (unknown origin) using (YSPTSPS)2KK as substrate; format: protein-complex assay; procedure, shortened: as §2
Cyclin-dependent kinase 7/ cyclin H, sequence (P51946 whole entry): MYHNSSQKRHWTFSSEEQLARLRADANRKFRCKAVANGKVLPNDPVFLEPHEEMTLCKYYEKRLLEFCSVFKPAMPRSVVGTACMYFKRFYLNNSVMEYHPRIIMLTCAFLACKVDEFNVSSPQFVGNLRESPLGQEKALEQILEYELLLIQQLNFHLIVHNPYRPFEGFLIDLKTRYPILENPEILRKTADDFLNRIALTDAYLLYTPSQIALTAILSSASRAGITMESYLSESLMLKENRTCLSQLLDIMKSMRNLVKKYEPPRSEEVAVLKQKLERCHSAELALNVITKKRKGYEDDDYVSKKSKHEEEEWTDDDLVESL
Cyclin-dependent kinase 7/ cyclin H, sequence (P50613 whole entry): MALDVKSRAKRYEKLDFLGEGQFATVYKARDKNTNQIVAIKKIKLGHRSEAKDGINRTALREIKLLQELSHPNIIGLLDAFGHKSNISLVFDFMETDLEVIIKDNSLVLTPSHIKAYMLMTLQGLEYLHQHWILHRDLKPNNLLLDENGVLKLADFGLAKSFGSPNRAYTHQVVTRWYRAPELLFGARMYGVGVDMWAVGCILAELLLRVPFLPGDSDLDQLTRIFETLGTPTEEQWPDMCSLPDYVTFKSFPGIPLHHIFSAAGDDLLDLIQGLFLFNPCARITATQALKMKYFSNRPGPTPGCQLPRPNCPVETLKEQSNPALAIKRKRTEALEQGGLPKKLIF

Cyclin-dependent kinase 5/CDK5 activator 1, sequence (Q00535 whole entry): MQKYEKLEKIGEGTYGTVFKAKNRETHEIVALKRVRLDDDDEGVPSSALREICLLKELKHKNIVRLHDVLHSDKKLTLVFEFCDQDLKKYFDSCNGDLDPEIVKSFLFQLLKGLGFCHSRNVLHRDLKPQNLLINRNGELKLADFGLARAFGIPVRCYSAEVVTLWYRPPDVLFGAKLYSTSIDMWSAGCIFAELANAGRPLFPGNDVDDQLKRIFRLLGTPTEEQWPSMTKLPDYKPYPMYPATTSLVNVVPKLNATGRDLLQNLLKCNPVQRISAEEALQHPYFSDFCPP
Cyclin-dependent kinase 5/CDK5 activator 1, sequence (Q15078 whole entry, further chain): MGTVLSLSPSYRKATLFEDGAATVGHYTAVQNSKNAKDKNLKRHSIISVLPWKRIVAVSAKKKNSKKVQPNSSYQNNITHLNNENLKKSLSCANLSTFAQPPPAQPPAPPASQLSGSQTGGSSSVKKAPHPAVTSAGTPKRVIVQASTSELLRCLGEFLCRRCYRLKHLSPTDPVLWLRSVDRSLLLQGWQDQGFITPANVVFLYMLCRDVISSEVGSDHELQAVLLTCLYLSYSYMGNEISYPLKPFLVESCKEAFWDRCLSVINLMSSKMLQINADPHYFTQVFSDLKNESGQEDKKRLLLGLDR
CDK9/cyclin T1, sequence (O60563 whole entry): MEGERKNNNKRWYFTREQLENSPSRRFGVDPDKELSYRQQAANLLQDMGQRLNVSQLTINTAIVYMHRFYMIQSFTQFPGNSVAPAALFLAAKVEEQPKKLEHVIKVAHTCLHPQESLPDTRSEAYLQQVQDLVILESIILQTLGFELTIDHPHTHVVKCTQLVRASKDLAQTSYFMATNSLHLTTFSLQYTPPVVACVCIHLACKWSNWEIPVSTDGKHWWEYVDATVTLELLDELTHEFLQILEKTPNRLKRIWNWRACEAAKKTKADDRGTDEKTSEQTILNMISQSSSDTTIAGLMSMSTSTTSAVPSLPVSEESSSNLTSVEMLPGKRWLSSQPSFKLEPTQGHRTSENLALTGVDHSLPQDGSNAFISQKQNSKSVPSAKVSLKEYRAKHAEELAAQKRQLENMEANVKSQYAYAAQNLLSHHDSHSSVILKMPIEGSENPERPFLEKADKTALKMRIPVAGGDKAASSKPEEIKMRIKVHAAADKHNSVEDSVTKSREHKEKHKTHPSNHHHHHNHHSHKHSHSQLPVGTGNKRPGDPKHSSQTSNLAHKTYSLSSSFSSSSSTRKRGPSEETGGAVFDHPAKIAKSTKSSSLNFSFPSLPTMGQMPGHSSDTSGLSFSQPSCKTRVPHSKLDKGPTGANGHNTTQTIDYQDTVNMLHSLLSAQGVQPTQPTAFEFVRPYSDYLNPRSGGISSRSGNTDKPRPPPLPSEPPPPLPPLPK
CDK9/cyclin T1, sequence (P50750 whole entry): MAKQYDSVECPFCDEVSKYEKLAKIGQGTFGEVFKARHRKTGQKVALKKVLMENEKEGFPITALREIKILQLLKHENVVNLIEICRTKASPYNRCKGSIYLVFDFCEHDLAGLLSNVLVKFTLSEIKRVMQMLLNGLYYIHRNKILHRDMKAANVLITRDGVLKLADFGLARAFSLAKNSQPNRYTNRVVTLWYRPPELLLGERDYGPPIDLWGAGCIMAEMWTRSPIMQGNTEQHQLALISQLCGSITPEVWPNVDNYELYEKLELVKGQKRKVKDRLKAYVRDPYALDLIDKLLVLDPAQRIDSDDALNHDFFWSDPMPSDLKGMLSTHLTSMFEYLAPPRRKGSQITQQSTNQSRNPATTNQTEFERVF

Row | Compound | IC50 [1] [µM] | IC50 (CDK9/cyclin T1) [µM] | IC50 [2] [µM] | IC50 [3] [µM] | IC50 (CCRF-CEM) [µM] | IC50 (HCT-116) [µM] | IC50 (G-361) [µM] | IC50 (K562) [µM] | IC50 (HOS) [µM] | IC50 (MCF7) [µM]
1 | CC(C)n1cnc2c(NCc3ccccc3N)nc(NCCC(C)(C)O)nc21 | 0.79 | > 5 | > 5 |  | 100 | 100 | 100 | 100 | 100 | 100
2 | CC(C)CNc1nc(NCc2ccccc2O)c2ncn(C(C)C)c2n1 | 0.22 | 3.13 | 2.36 |  | 13.6 | 22.2 | 15.7 | 10.8 | 23.9 | 14.1
3 | CC(C)[C@H](Nc1nc(NCc2ccccc2N)c2ncn(C(C)C)c2n1)C(C)(C)O | 0.07 | 0.845 | 0.675 | 0.29 | 13.1 | 11.8 | 18.7 | 39.8 | 42.7 | 12.8
4 | CC[C@@H](CO)Nc1nc(NCc2cccc(OC)c2O)c2ncn(C(C)C)c2n1 | 0.059 |  |  |  | 10.7 | 8.7 | 7.8 | 15.4 | 5.9 | 5.3
5 | CC[C@H](CO)Nc1nc(NCc2ccccc2)c2ncn(C(C)C)c2n1 [SELICICLIB] |  |  |  |  | 16.3 | 14.4 | 22.4 | 45.5 | 24.3 | 12.3
6 | COc1cccc(CNc2nc(N3CCNCC3)nc3c2ncn3C(C)C)c1O | 0.63 |  |  |  | 27.5 | 22.5 | 18.9 | 14.2 | 30.6 | 8.3
7 | CC(C)n1cnc2c(NCc3cc(Cl)ccc3O)nc(NC3CCC(O)CC3)nc21 (centres undefined) | 0.061 | 0.91 | 0.55 | 0.54 | 3.2 | 13.2 | 8.2 | 2.4 | 6.4 | 2.6
8 | COc1ccc(CNc2nc(N3CCNCC3)nc3c2ncn3C(C)C)cc1 | 0.89 |  |  |  | 10.8 | 11.5 | 10.1 | 5.3 | 5.1 | 3.53
9 | CC[C@H](CO)Nc1nc(NCc2ccccc2O)c2ncn(C(C)C)c2n1 [OLOMOUCINE II] |  | 0.815 |  |  | 7.4 | 4.1 | 9.2 | 23 | 10.6 | 9.1
10 | CC[C@H](CO)Nc1nc(NCc2ccc(N)cc2)c2ncn(C(C)C)c2n1 |  |  |  |  | 22.6 | 23.8 | 26 | 71.5 | 29.4 | 18.1
11 | CC(C)n1cnc2c(NCc3ccccc3O)nc(NCCC(C)(C)O)nc21 | 0.26 | > 5 | 4.49 |  | 34.6 | 64.1 | 52.2 | 47.3 | 45.5 | 65.9
12 | CC[C@H](CO)Nc1nc(NCc2cccc(OC)c2OC)c2ncn(C(C)C)c2n1 | 0.031 |  |  |  | 38 | 29.5 | 46.6 | 40.1 | 67.5 | 21
13 | CC[C@H](CO)Nc1nc(NCc2cccc(OC)c2O)c2ncn(C(C)C)c2n1 | 0.06 |  |  |  | 16.6 | 12.3 | 22 | 54.8 | 14.8 | 12.6
14 | CC(C)n1cnc2c(NCc3ccc(O)cc3)nc(N3CCNCC3)nc21 | 0.34 |  |  |  | 13.4 | 9.3 | 12.4 | 9.3 | 6.5 | 4.1
15 | COc1ccc(CNc2nc(N3CCN(C)CC3)nc3c2ncn3C(C)C)cc1 | 0.89 |  |  |  | 13.1 | 13.4 | 13.9 | 11.9 | 11.2 | 12

More lines, main results first:

Row | IC50 [1] [µM] | IC50 (CDK9/cyclin T1) [µM] | IC50 [2] [µM] | IC50 [3] [µM] | Compound | IC50 (CCRF-CEM) [µM] | IC50 (HCT-116) [µM] | IC50 (G-361) [µM] | IC50 (K562) [µM] | IC50 (HOS) [µM] | IC50 (MCF7) [µM]
16 | 0.0243 |  |  |  | CC(C)n1cnc2c(NCc3cc(Cl)ccc3O)nc(N[C@@H](C)C(C)(C)O)nc21 | 2.5 | 1.8 | 1.2 | 2 | 1.8 | 1.4
17 | 0.025 | 0.039 | 0.125 | 0.16 | CC(C)n1cnc2c(NCc3cc(Cl)ccc3O)nc(NC3CCC(N)CC3)nc21 (centres undefined) | 3.3 | 2.4 | 2.4 | 2.4 | 2.2 | 1.8
18 | 0.0094 | 0.285 | 0.15 |  | CC[C@H](CO)Nc1nc(NCc2cc(Cl)ccc2O)c2ncn(C(C)C)c2n1 | 3.7 | 5.4 | 4.3 | 3.2 | 5 | 4.6
19 | 0.0118 | 0.1 | 0.067 | 0.18 | CC[C@@H](Nc1nc(NCc2cc(F)ccc2O)c2ncn(C(C)C)c2n1)C(C)O (mixture of isomers) | 1.6 | 1.8 | 1.9 | 2.9 | 2.4 | 1.8
20 | 0.02 | 1.24 | 0.74 | 1.2 | CC(C)n1cnc2c(NCc3ccccc3N)nc(NCC(C)(C)O)nc21 | 12.6 | 12.9 | 12.6 | 34 | 16.9 | 13.5
21 | 0.019 |  | 0.069 | 0.435 | CC(C)n1cnc2c(NCc3cc(Cl)ccc3O)nc(NCC(C)(C)O)nc21 | 3.9 | 4 | 4.3 | 5.1 | 4.4 | 2.7
22 | 0.019 | 0.106 | 0.24 |  | CC[C@H](CO)Nc1nc(NCc2cc(F)ccc2O)c2ncn(C(C)C)c2n1 | 3.9 | 4.8 | 6.5 | 4.1 | 4.5 | 3.6
